In PMC9889650 (Journal of Veterinary Internal Medicine, 2022):
Read-outs that look alike come from different tables or passages of the source.

Tests used:
human DLBCL (hDLBCL) = details: single‐agent treatment; cited from earlier work
[1] = test system: canine osteosarcoma cell line OSCA40; assay: Cell viability after 24h treatment, OSCA40 cell line; assay type: cell-based, dog; details: OSCA40, 24h
Outline: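 OSCA40 canine osteosarcoma cells were kept in α-MEM with 10% FCS, 10 mM L-glutamine and penicillin/streptomycin at 37°C, 5% CO2, for at most four passages, and tested Mycoplasma-negative. As a control line they were given a BH3 mimetic at 2 nM–10 μM, with 0.001% DMSO as the negative control, for 24 h.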

[2] = test system: human B‐cell acute lymphoblastic leukemia cell line RS4;11; assay: Cell viability after 24h treatment, RS4; assay type: cell-based; details: RS4;11 positive control
Outline: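 RS4;11 human B-ALL cells had their identity genetically confirmed and were grown in RPMI with 10% FCS and penicillin/streptomycin at 37°C, 5% CO2, for at most four passages. They were run as a control with each experiment at 1 × 10^5 cells/well in single replicates, given a BH3 mimetic at 2 nM–10 μM or 0.001% DMSO for 24 h at 37°C.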

[3] = test system: primary canine T cell cancers (T cell lymphoma, TZL, T-CLL) neoplastic T lymphocytes; assay: In vitro BH3 mimetics sensitivity cell kill assay, primary canine T cell cancers; assay type: cell-based; details: dog 26, multicentric large T cell lymphoma, neoplastic CD3+ nodal T cells, 24 h
[4] = dogs, 20 mg/kg once a day; cited from earlier work
[5] = test system: MDCK immortalized canine kidney cells; assay: Cell viability after 24h treatment, MDCK cell line; assay type: cell-based, dog
Outline: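 MDCK canine kidney cells were kept in DMEM with 10% FCS and penicillin/streptomycin at 37°C, 5% CO2, for at most four passages, and tested Mycoplasma-negative. As a control line they were given a BH3 mimetic at 2 nM–10 μM, with 0.001% DMSO as the negative control, for 24 h.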

Beagles = details: 2 to 20 mg/kg PO daily for up to 9 months; cited from earlier work
[6] = people, 400 mg daily dosing; cited from earlier work

CC1(C)CCC(CN2CCN(c3ccc(C(=O)NS(=O)(=O)c4ccc(NCC5CCOCC5)c([N+](=O)[O-])c4)c(Oc4cnc5[nH]ccc5c4)c3)CC2)=C(c2ccc(Cl)cc2)C1 [VEN, venetoclax]
overall response rate (human DLBCL (hDLBCL)): 18% | sensitivity in vitro [1]: resistance | sensitivity in vitro [2]: sensitive | EC50 [3]: 0.0079 µM | area under the curve (AUC) [4]: 73600 ng·h/mL | sensitivity in vitro [5]: resistance | Other clinical toxicities (Beagles): grade 2 weight loss associated with hyporexia, and leukotricia | average reduction in circulating lymphocytes (Beagles): 81% | hematological finding (Beagles): mild anemia | area under the curve (AUC) [6]: 31800 ng·h/mL

CC1(C)CCC(c2ccc(Cl)cc2)=C(CN2CCN(c3ccc(C(=O)NS(=O)(=O)c4ccc(N[C@H](CCN5CCOCC5)CSc5ccccc5)c(S(=O)(=O)C(F)(F)F)c4)cc3)CC2)C1 [NAV, navitoclax]
sensitivity in vitro [1]: resistance | EC50 [3]: 0.0208 µM | sensitivity in vitro [5]: resistance
